LEDGF integ inh = blocks HIV-1 LEDGF/p75-dependent DNA integration. TR-FRET IN-LEDGF/p75 DNA integration, Eu/Cy5. inhibition, % at 3.7 µM. 0.64% of 370,000 active;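 active = inhibition above the screen-wide mean plus 3 SD, cut at about 13% in these data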;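 also: signal is the Cy5 over europium emission ratio at 671 and 618 nm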
MBD2 inh = MBD2-methylated oligo binding inhibition; Q9UBB5; TR-FRET, MBD2 binding to methylated oligonucleotide; inhibition, % at 4.4 µM; 0.31% of 370,000 active; AID 686964; in the data active = inhibition above about 13%
NSD2 HMT inh = NSD2 (human) methyltransferase inhibition. O96028. NSD2 peptide methylation, AlphaScreen, 120 min. inhibition, % at 12.5 µM. 0.54% of 310,000 active; in the data active = inhibition above about 50%
UHRF1 binding = UHRF1 methyl-DNA binding inhibition; inhibition, % at 4.4 µM; UHRF1 binding to methylated oligo, TR-FRET; 0.75% of 370,000 active; AID 687016; in the data active = inhibition above about 21%;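 also: UHRF1 SRA domain binding a hemimethylated CpG hairpin DNA probe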
Casp6 inh = caspase-6 (human) enzyme inhibition | 0.53% of 350,000 active | inhibition, % at 12.5 µM | AID 686996 | purified caspase-6, Z-VEID-R110 cleavage fluorescence;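 active = mean inhibition across replicates at least about 35%, with every replicate also reaching that limit, limit read from the data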
Target sequence (P55212 24-179 limits assumed): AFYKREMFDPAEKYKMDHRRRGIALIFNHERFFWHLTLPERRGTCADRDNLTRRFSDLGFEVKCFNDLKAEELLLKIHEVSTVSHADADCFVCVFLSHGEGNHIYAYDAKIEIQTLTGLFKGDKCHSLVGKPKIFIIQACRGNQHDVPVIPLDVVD
Target sequence (P55212 194-293 limits assumed): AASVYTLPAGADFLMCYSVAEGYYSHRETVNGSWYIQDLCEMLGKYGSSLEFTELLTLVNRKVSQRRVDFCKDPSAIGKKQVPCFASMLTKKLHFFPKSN
TDP2 absorb = TDP2 (human) inhibition, absorbance primary screen; 0.34% of 370,000 active; O95551; AID 720702; recombinant TDP2, T5PNP hydrolysis, p-nitrophenol absorbance 415 nm; inhibition, % at 12.8 µM;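 active = inhibition above the mean of all tested compounds plus 3 SD, set per campaign, cut at about 25% in these data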
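Assay system: Recombinant human TDP2 | Quantity: 120 nM TDP2 per well | Incubation: 2 h at 37 °C | Signal: Epi absorbance | Evaluation: Percent inhibition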
AlphaScreen art = AlphaScreen assay artifact in NSD2 counter-screen; 9.4% of 1,500 active; AC35, µM (titrated, usually from 10 µM); shares compounds with NSD2 HMT inh; AlphaScreen artifact counterscreen, preloaded methylated H4 peptide; call rule not given here
Hits are given with their value; . = inactive; / = not tested or not shown. Most compounds without a hit are left out; they make up all but 1.9% or so of the library.

SMILES | LEDGF integ inh | MBD2 inh | NSD2 HMT inh | UHRF1 binding | Casp6 inh | TDP2 absorb | AlphaScreen art
COCC(=O)N1[C@H](CO)[C@H](c2ccccc2)[C@H]1CNC(=O)c1ccccn1 | / | / | / | / | . | / | /
Brc1ccc(CN2CCSCC2)cc1 | . | . | . | . | . | . | /
CC(Cc1c[nH]c2ccccc12)C(=O)NCc1ccco1 (configuration not stated) | . | . | 63 | . | 42 | . | .
C[C@@H]1CCCCO[C@H](CN(C)CC2CCCCC2)[C@@H](C)CN([C@H](C)CO)C(=O)c2cc(NS(C)(=O)=O)ccc2O1 | / | / | / | / | . | / | /
NC(=O)c1oc2ccc(Cl)cc2c1N | . | . | 94.7 | . | / | . | .
CCOC(=O)c1c(C)[nH]c(C)c1C(=O)COC(=O)[C@@H]1CCCN1S(=O)(=O)c1ccc(Cl)cc1 | . | . | 76 | . | . | . | .
C[C@@H]1CN([C@@H](C)CO)C(=O)Cc2cc(NC(=O)Nc3cccc4ccccc34)ccc2O[C@H]1CN(C)C(=O)Nc1ccc(C(F)(F)F)cc1 | / | / | / | / | . | / | /
COCC(=O)N1[C@@H](C#N)[C@H](c2ccccc2-c2ccccc2)[C@@H]1CO | / | / | / | / | . | / | /
Nc1c(/C=C2/C=CC(=O)C(O)=C2)c(=O)nc2sc(CC(=O)N3CCOCC3)nn12 | . | . | 114 | . | . | . | 3.6µM
c1ccc(-c2cnc(SCCN3CCOCC3)n2CC2CCCO2)cc1 (configuration not stated) | . | . | . | . | / | . | /
Cc1noc(C)c1NC(=O)N(C)C[C@H]1Oc2ccc(NC(=O)Nc3ccc4c(c3)OCO4)cc2CC(=O)N([C@@H](C)CO)C[C@H]1C | / | / | / | / | . | / | /
Cc1ccc(C)c(N2C(=N)S/C(=C\c3ccc(-c4ccccc4C(=O)O)o3)C2=O)c1 | . | . | 54 | 21 | 37 | . | .
Cc1cccc(N(CC(=O)NC(C)(C)C)C(=O)CS(=O)CC(=O)Nc2ccc3c(c2)OCO3)c1 (configuration not stated) | . | . | 52 | . | . | . | .
CCC(=O)N1C[C@H](C)[C@H](OC)CN(C)C(=O)c2cc(NC(=O)c3cnccn3)ccc2OC[C@H]1C | / | / | / | / | . | / | /
CC(C)c1nc2oc3c(NCC4CCCO4)ncnc3c2c2c1COC(C)(C)C2 (configuration not stated) | . | . | 54 | . | / | . | .
N#Cc1ccc(-c2ccco2)nc1SCc1ccccc1 | . | . | 55 | . | / | . | .
Cc1ccc(-n2c(C)c(C)c3c(N)ncnc32)cc1 | . | . | 66.8 | . | . | . | .
CCn1cnc2c1c(=O)n(CC(=O)O)c(=O)n2Cc1ccccc1 | . | . | 113 | . | . | . | .
O=C(OC(C(=O)NC1CCCCC1)c1ccccn1)c1cccs1 (configuration not stated) | . | . | 114 | . | / | . | .
COc1ccc2nc(C)cc(SCC(=O)N/N=C/c3ccc(O)c(O)c3)c2c1 | . | . | 66 | . | . | . | .
O=C(c1cccc(F)c1)N1CC(=O)N2[C@H](CO)[C@H](c3ccc(C4=CCCCC4)cc3)[C@@H]2C1 | / | / | / | / | . | / | /
COc1ccc(-n2c(C)ccc2-c2ccccc2)cn1 | . | . | 58 | . | . | . | .
Cc1ccc(Cl)c(OCC(=O)Nc2cc(S(=O)(=O)N3CCOCC3)ccc2N2CCCC2)c1 | . | . | 73 | . | . | . | .
COc1cc(-n2c(N)c(C(=O)NCc3ccco3)c3nc4ccccc4nc32)cc(OC)c1OC | . | . | . | . | . | . | /
Cc1sc2nc[nH]c(=S)c2c1-c1ccccc1 | . | . | 86 | . | . | . | .
O=C(/C=C/c1ccco1)c1ccccc1O | . | . | . | . | . | . | /
COc1cccc(NC(=O)N2CC3(C2)[C@H](c2ccccc2)[C@@H](CO)N3C(=O)C2CCCC2)c1 | / | / | / | / | . | / | /
C[C@@H]1CN([C@@H](C)CO)C(=O)CCCn2nncc2CO[C@H]1CN(C)C(=O)Nc1cccc(C(F)(F)F)c1 | / | / | / | / | . | / | /
O=C(C[C@@H]1CC[C@@H]2[C@H](COC[C@H](O)CN2CC2CCCCC2)O1)NCc1ccc(Cl)cc1 | / | / | / | / | . | / | /
C[C@H](CO)N1C[C@H](C)[C@H](CN(C)CC2CCCCC2)Oc2ccc(NS(C)(=O)=O)cc2CC1=O | / | / | / | / | . | / | /
